# Columns and labels:
# [1] = % distribution in octanol versus pH7.4 buffer; type: physicochemical; details: pH 7.4
# [2] = Dissociation constant (pKa) (determined in 30% EtOH); type: physicochemical
# Felis catus = species: Felis catus; test: In vitro concentration required for 50% inhibition of swelling of cat cerebrocortical slices; type: functional; details: read-out: I50
# How it was run: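 Cat cortical slices were weighed and incubated 60 min at 22 °C in 27 mM K+ medium, with HCO3- added for the last 40 min and inhibitor present throughout. Swelling = (final − initial wet weight)/initial wet weight × 100. The HCO3−-dependent increment was taken as the target. I50 is the molarity giving 50% inhibition, read from the concentration–response curve.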
SMILES,Distribution [1] [%],pKa [2],IC50 (Felis catus; Felis catus) [nM],IC50 (Felis catus) [nM]
CCCC12CCC(=O)C=C1c1c(cc(OCC(=O)NCCN(C)C)c(Cl)c1Cl)C2 (configuration not stated),99.7,7.7,> 1000,–
CCCC12CC(=O)C=C1c1c(cc(OCC(=O)O)c(Cl)c1Cl)C2 (configuration not stated),88,3.84,100,–
CCC12CCC(=O)C=C1c1c(cc(OCc3nn[nH]n3)c(Cl)c1Cl)C2 (configuration not stated),95,3.72,> 100,–
CC(C)C12CCC(=O)C=C1c1c(cc(OCC(=O)O)c(Cl)c1Cl)C2 (configuration not stated),89,3.83,> 100,–
CCC12CCC(=O)C=C1c1c(cc(OCC(=O)OCc3cccnc3)c(Cl)c1Cl)C2 (configuration not stated),> 99.9,3.32,0.1,–
CCC12CCC(=O)C=C1c1c(cc(OCC(=O)OCC(C)=O)c(Cl)c1Cl)C2 (configuration not stated),> 99.9,–,1,–
CCCC12CCC(=O)C=C1c1c(cc(OCC(=O)O)c(C)c1C)C2 (configuration not stated),49,4.3,100,–
CCC12C=CC(=O)C=C1c1c(cc(OCC(=O)O)c(Cl)c1Cl)C2 (configuration not stated),79,3.7,> 10,–
CCCC12CCC(=O)C=C1c1ccc(OCC(=O)O)cc1C2 (configuration not stated),49,4.05,50,–
CCCC12CCC(=O)C(C)=C1c1c(cc(OCC(=O)O)c(Cl)c1Cl)C2 (configuration not stated),98,3.5,> 100,–
O=C(O)COc1cc2c(c(Cl)c1Cl)C1=CC(=O)CCC1(C1CCCC1)C2 (configuration not stated),97,3.83,1,–
CCCC12CCC(=O)C=C1c1c(cc(OCC(=O)OC)c(Cl)c1Cl)C2 (configuration not stated),> 99.9,–,0.002,–
CCC12CCC(=O)C=C1c1c(cc(OCCCC(=O)O)c(Cl)c1Cl)C2 (configuration not stated),99.2,3.7,> 10000,–
CCC12CCC(=O)C=C1c1c(cc(OCC(=O)OC)c(Cl)c1Cl)C2 (configuration not stated),99.5,–,20,–
CC12CCC(=O)C=C1c1c(cc(OCC(=O)O)c(Cl)c1Cl)C2 (configuration not stated),62,3.75,10,–
"CCC12CCC(=O)C=C1c1c(cc(OCC(=O)O)c(Cl)c1Cl)C2 (single isomer, unassigned; (+))",–,–,–,10
"CCOC(=O)COc1cc2c(c(Cl)c1Cl)C1=CC(=O)CCC1(CC)C2 (single isomer, unassigned; (+))",> 99.9,–,–,0.1
"CCCC12CCC(=O)C=C1c1c(cc(OCC(=O)OC(CC)(CC)C(=O)O)c(Cl)c1Cl)C2 (single isomer, unassigned; (+))",> 99.9,3.4,0.04,–
"CCCC12CCC(=O)C=C1c1c(cc(OCC(=O)OC(C)(C)C(=O)O)c(Cl)c1Cl)C2 (single isomer, unassigned; (+))",98,3.8,0.004,–
"CCCC12CCC(=O)C=C1c1c(cc(OCC(=O)O)c(Cl)c1Cl)C2 (single isomer, unassigned; (-))",–,–,–,10000
CCCC12CCC(=O)C=C1c1c(cc(OCC(=O)O)c(Cl)c1Cl)C2 (stereo in doubt; 5c),93,3.6,–,0.04
CCOC(=O)COc1cc2c(c(Cl)c1Cl)C1=CC(=O)CCC1(CC)C2 (stereo in doubt; 16b-1),> 99.8,–,–,0.2

# Further lines, results first:
Distribution [1] [%],pKa [2],IC50 (Felis catus; Felis catus) [nM],IC50 (Felis catus) [nM],SMILES
98.6,5.08,> 10,–,CCC12CCC(=O)C=C1c1c(cc(OCC(=O)OCCN3CCOCC3)c(Cl)c1Cl)C2 (configuration not stated)
99.7,3.9,> 100,–,CCCC12CCC(=O)C=C1c1c(cc(OCC(=O)NN(C)C)c(Cl)c1Cl)C2 (configuration not stated)
70,3.5,> 10,–,C=CC12CCC(=O)C=C1c1c(cc(OCC(=O)O)c(Cl)c1Cl)C2 (configuration not stated)
99.8,3.7,3,–,CCCC12CCC(=O)C=C1c1c(cc(OCCCC(=O)O)c(Cl)c1Cl)C2 (configuration not stated)
98,3.5,> 10,–,CCCCC12CCC(=O)C=C1c1c(cc(OCC(=O)O)c(Cl)c1Cl)C2 (configuration not stated)
99.9,–,> 10,–,CCC12CCC(=O)C=C1c1c(cc(OCC(=O)OCC3COC(C)(C)O3)c(Cl)c1Cl)C2 (configuration not stated)
99.7,–,1000,–,CCC12CCC(=O)C=C1c1c(cc(OCC(=O)OCC3CCC(CO)O3)c(Cl)c1Cl)C2 (configuration not stated)
99.3,–,0.7,–,CCC12CCC(=O)C=C1c1c(cc(OCC(=O)OCCCO)c(Cl)c1Cl)C2 (configuration not stated)
99,4.7,> 1000,–,CCCC12CCC(=O)C=C1c1c(cc(SCC(=O)O)c(Cl)c1Cl)C2 (configuration not stated)
95,4.1,100,–,CCCC12CCC(C(C)=O)=C1c1c(cc(OCC(=O)O)c(Cl)c1Cl)C2 (configuration not stated)
11,6.18,> 10000,–,"CCCC12CCC(=O)C=C1c1c(cc(O)c(Cl)c1Cl)C2 (single isomer, unassigned; (+))"
–,–,–,> 10000,"CCOC(=O)COc1cc2c(c(Cl)c1Cl)C1=CC(=O)CCC1(CC)C2 (single isomer, unassigned; (-))"
–,–,–,30,CCC12CCC(=O)C=C1c1c(cc(OCC(=O)O)c(Cl)c1Cl)C2 (stereo in doubt; 5b)
91,3.8,6,–,CCC12CCC(=O)C=C1c1c(cc(OCC(=O)OCC(=O)O)c(Cl)c1Cl)C2 (stereo in doubt; 16b-8)
95,3.8,1,–,CCC12CCC(=O)C=C1c1c(cc(OCC(=O)OC(C)(C)C(=O)O)c(Cl)c1Cl)C2 (stereo in doubt; 16b-9)
83,–,–,3,CCC12CCC(=O)C=C1c1c(cc(OCC(=O)OCC(=O)O)c(Cl)c1Cl)C2 (stereo in doubt; (+)-16b-8)
96,–,–,0.5,CCC12CCC(=O)C=C1c1c(cc(OCC(=O)OC(C)(C)C(=O)O)c(Cl)c1Cl)C2 (stereo in doubt; (+)-16b-9)
81,3.6,–,30000,CCC12CCC(=O)C=C1c1c(cc(OCC(=O)O)c(Cl)c1Cl)C2 (stereo in doubt; (-)-5b)

# Reference: ChEMBL document CHEMBL1123488, “Agents for the treatment of brain edema. 2. [(2,3,9,9a-Tetrahydro-3-oxo-9a-substituted-1H-fluoren-7-yl)oxy]+ ++alkanoi c acids and some of their analogues” (J Med Chem, 1986)
